Data as given in ChEMBL document CHEMBL1137349, “Selective angiotensin II AT2 receptor agonists: arylbenzylimidazole structure-activity relationships” (J Med Chem, 2006).
Active and inactive are the calls of the source. No cut-off for these calls is given here.

Assays:
[1] = target: Type-1 angiotensin II receptor (Rattus norvegicus) (UniProt P25095); assay: Displacement of [125I]Ang2 from AT1 receptor in rat liver membrane
NG108-15 [2] = assay: Induction of NG108-15 cell death at 1 uM; type: functional, cell-based
Outline: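 NG108-15 neuroblastoma × glioma hybrid cells plated at 4 × 10⁴ cells per 35 mm dish and cultured 3 days with test agent across 1 pM to 1 µM. Cells were then examined by phase contrast microscopy and micrographs taken to assess cell death.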

NG108-15 [3] = assay: Induction of neurite growth in NG108-15 cells at 0.1 uM after 3 days in presence of PD-123319; type: functional, cell-based
Outline: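 Here the 0.1 µM agonist was co-incubated with 1 µM of the AT2 antagonist PD 123,319 for 3 days. NG108-15 cells were plated at 4 × 10⁴ per 35 mm dish. The percentage of cells bearing a neurite longer than the cell body was counted from phase-contrast micrographs of 50–100 cells.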

NG108-15 [4] = assay: Induction of neurite growth in NG108-15 cells at 0.1 uM after 3 days; type: functional, cell-based
Outline: (§1)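 NG108-15 cells, which express only AT2, were plated at 4 × 10⁴ cells per 35 mm dish and grown 3 days with or without 0.1 µM agonist, with Ang II as reference. Micrographs were taken under phase contrast. Cells with at least one neurite longer than the cell body were scored positive, as a percentage of 50–100 total cells.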

NG108-15 [5] = assay: Induction of neurite growth in NG108-15 cells relative to control; type: functional, cell-based
Outline: as §1

Row | SMILES | Ki [1] [µM] | further results
1 | CC(C)Cc1cc(-c2ccc(Cn3ccnc3)cc2)c(S(=O)(=O)NC(=O)OC(C)(C)C)s1 | > 10 | –
2 | CCCCOC(=O)NS(=O)(=O)c1ccc(CCCC)cc1-c1ccc(Cn2ccnc2)cc1 | > 10 | –
3 | CCCCN(C)C(=O)NS(=O)(=O)c1sc(CC(C)C)cc1-c1ccc(Cn2ccnc2)cc1 | > 10 | –
4 | COCCOC(=O)NS(=O)(=O)c1sc(CC(C)C)cc1-c1ccc(Cn2ccnc2)cc1 | > 10 | –
5 | CCCCOC(=O)NS(=O)(=O)c1ccc(OCCCC)cc1-c1ccc(Cn2ccnc2)cc1 | – | Activity (NG108-15 [2]): Active; Activity (NG108-15 [3]): inactive; Activity (NG108-15 [4]): Active
6 | CCCCOC(=O)NS(=O)(=O)c1ccc(OC(C)C)cc1-c1ccc(Cn2ccnc2)cc1 | > 10 | –
7 | CCCCS(=O)(=O)NC(=O)c1sc(CC(C)C)cc1-c1ccc(Cn2ccnc2)cc1 | > 10 | –
8 | Cc1cc(Cn2cnc3c2C[C@@H](C(=O)O)N(C(=O)C(c2ccccc2)c2ccccc2)C3)ccc1N(C)C | – | Activity (NG108-15 [5]): inactive
9 | CC(C)Cc1cc(-c2ccc(Cn3ccnc3)cc2)c(S(=O)(=O)NC(=O)OC(C)C)s1 | > 10 | –
10 | CCCCc1ccc(S(=O)(=O)NC(=O)OCC)c(-c2ccc(Cn3ccnc3)cc2)c1 | > 10 | –
11 | CCCCS(=O)(=O)NS(=O)(=O)c1sc(CC(C)C)cc1-c1ccc(Cn2ccnc2)cc1 | > 10 | –
12 | CCCCOC(=O)NS(=O)(=O)c1sc(CCC)cc1-c1ccc(Cn2ccnc2)cc1 | – | Activity (NG108-15 [2]): Active; Activity (NG108-15 [3]): inactive; Activity (NG108-15 [4]): Active
13 | CCCCOC(=O)NS(=O)(=O)c1sc(CCCC)cc1-c1ccc(Cn2ccnc2)cc1 | > 10 | –
